Experimental data collected from several papers.
Lines come from different studies, so protocols differ.
Target: Rhodopsin kinase GRK1 (GRK1, Homo sapiens, UniProt Q15835)
Sequence (Q15835 1-563, as in one of the studies): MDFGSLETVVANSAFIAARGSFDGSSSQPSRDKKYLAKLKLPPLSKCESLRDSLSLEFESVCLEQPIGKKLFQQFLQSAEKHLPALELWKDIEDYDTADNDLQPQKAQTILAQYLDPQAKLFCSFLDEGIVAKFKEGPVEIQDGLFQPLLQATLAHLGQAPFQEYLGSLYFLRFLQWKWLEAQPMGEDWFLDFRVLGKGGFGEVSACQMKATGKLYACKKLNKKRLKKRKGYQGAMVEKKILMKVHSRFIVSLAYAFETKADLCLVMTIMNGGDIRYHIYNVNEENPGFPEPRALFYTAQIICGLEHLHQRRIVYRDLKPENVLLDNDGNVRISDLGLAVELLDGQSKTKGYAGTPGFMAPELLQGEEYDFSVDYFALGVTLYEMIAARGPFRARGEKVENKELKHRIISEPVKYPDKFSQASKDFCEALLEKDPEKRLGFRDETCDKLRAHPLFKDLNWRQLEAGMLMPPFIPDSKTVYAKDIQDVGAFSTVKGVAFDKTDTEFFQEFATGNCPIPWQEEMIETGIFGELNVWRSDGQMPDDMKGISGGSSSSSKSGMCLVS

COc1ccnn2ncc(-c3ccnc(N(C)C)n3)c12
remaining binding (binding; 1 µM): 82%

Cc1cnc(Nc2ccc(C(=O)N3CCC(N4CCCC4)CC3)cc2)nc1-c1cc2ccccc2s1
remaining binding (binding, competition with immobilised ligand; 1 µM): 64%

N[C@@H]1CCN(c2nccc(-c3cnn4ncccc34)n2)C1
remaining binding (binding; 1 µM): 100%

C[C@@H](c1ccc(-n2cnc3c(N)ncnc32)cc1)N1CCc2nn(C)c(Cc3ccccc3)c2C1=O
remaining binding (binding, competition with immobilised ligand; 0.1 µM): 76%

O=C(Nc1c[nH]nc1C(=O)NC1CCNCC1)c1cc(F)cc(F)c1
remaining binding (binding, competition with immobilised ligand; 1 µM): 83%

COCCOc1nc(-c2ccc(Cl)nc2)nc2c1CN(C(=O)c1ncn3ccccc13)CC2
remaining binding (cell-free assay, competition with immobilised ligand; 0.1 µM): 100%

CNC(=O)[C@@H]1CC[C@@H](n2c(-c3ccc4cnccc4c3)nc3ccc(C(=O)NCc4cccc(C(N)=O)c4)cc32)C1
remaining binding (binding, competition with immobilised ligand; 1 µM): 67%

Nc1ncc2c(n1)-c1c([nH]c3ccc(C#CC4CC4)cc13)CCCC2
remaining binding (binding, competition with immobilised ligand; 1 µM): 90%

C[C@H]1CCN(c2nccc(-c3cnn4ncccc34)n2)C1
remaining binding (binding; 1 µM): 74%

CN(C(=O)c1ccccc1)c1cc(N(C)c2ccc3c(c2)CCc2ccc(C(=O)NCCN4CCOCC4)cc2C3=O)ccc1F
remaining binding (cell-free assay, competition with immobilised ligand; 1 µM): 93%

c1cnn2ncc(-c3ccnc(N4CCC45COC5)n3)c2c1
remaining binding (binding; 1 µM): 61%

C[C@@]1(Cc2ccc(C#N)cc2)C(=O)N(c2cc(Cl)cc(Cl)c2)c2ncc(C(=O)NC3(c4nc(C5CCC5)no4)CC3)n21
remaining binding (cell-free assay, competition with immobilised ligand; 1 µM): 100%

F[C@@H]1CCN(c2nccc(-c3cnn4ncccc34)n2)C1
remaining binding (binding; 1 µM): 100%

CCN1CCN(Cc2ccc(C(=O)Nc3ccc(C)c(Oc4ccc5c(c4)CC(=O)N5)c3)cc2C(F)(F)F)CC1
remaining binding (binding, competition with immobilised ligand; 1 µM): 100%

O=C(c1ccc(Nc2nccc(-c3cc4ccccc4s3)n2)cc1)N1CCC(N2CCCC2)CC1
remaining binding (binding, competition with immobilised ligand; 1 µM): 93%

CC1=C(C#N)C(c2ccc3c(c2)c(NC(=O)c2ccccc2C)nn3C)C(C#N)=C(C)N1
remaining binding (cell-free assay, competition with immobilised ligand; 1 µM): 88%

O=C(c1ccc(Nc2ncc(Cl)c(-c3ccc(Cl)s3)n2)cc1)N1CCC(N2CCCC2)CC1
remaining binding (binding, competition with immobilised ligand; 1 µM): 100%

CS(=O)(=O)c1cc(C2(NC(=O)c3cncc4c3cnn4-c3ccc(F)cc3)CC2)ccn1
remaining binding (cell-free assay, competition with immobilised ligand; 1 µM): 87%

FC(F)(F)Oc1cccc(-c2cnc3ccc(-c4ccncc4)nn23)c1
remaining binding (cell-free assay, competition with immobilised ligand; 5 µM): 38%
